Source: PubChem (The Scripps Research Institute Molecular Screening Center)
In the library only some 1% were active in any assay of this set; here they are far more common.
proCasp7 act: procaspase-7 activators, primary screen, counter-screen for procaspase-3 activator project, biochemical, absorbance, HTS, human | recombinant procaspase-7, Ac-DEVD-pNA absorbance 405 nm; D23A/D198A/D206A triple mutant, cannot self-cleave; scale: DMSO 0, 5 µM enzyme 100 | AID 463210, 2010 | activation, % at 8.5 µM | 330,000 compounds, 0.093% hits;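 active means percent activation above the screen-wide mean plus 3 SD, cut at about 25% in these data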
Target sequence (P55210 whole entry D23A/D198A/D206A): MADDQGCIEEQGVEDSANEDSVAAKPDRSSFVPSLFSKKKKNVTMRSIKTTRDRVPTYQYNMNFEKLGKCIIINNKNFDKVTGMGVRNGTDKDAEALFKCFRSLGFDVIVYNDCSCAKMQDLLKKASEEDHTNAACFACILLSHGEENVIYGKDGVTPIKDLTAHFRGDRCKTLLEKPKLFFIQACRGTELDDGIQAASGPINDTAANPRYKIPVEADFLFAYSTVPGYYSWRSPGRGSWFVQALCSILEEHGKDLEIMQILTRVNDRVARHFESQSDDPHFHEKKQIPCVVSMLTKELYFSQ
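Replicates: singlicate. Assay system: Procaspase-7 triple mutant (PC-7 D3A). Signal: 405 nm absorbance of p-nitroaniline. Times: 1 h preincubation, 2 h reaction. Buffer or medium: Zinc-free HEPES pH 7.4 with 300 mM NaCl, 0.01% Triton X-100. Also added: DEVD-pNA substrate. Benchmarks: DMSO wells as 0%, DMSO with 5 µM added PC-7 as 100%.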
LYPLA2 inh: LYPLA2 inhibitors, primary screen, counter-screen for PME1 inhibitor project, biochemical, fluorescence polarization, FP-Rh probe ABPP; Acyl-protein thioesterase 2 (Homo sapiens), O95372; recombinant LYPLA2; inhibition, % at 5.9 µM; 320,000 compounds, 0.38% hits;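 active means inhibition above the screen-wide mean plus 3 SD, limit set per campaign, cut at about 26% in these data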;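 further: 0% = LYPLA2 with DMSO and 100% = wells lacking LYPLA2 enzyme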
Target sequence (O95372 whole entry, looked up): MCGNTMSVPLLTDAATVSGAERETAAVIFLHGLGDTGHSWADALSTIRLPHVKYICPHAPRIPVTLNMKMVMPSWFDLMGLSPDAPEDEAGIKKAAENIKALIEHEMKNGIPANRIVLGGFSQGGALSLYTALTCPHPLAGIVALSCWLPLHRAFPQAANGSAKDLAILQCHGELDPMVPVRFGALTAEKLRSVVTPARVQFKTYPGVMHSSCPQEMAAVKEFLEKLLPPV
procasp3 activ: activators of human procaspase-3 D3A mutant, primary screen, biochemical, absorbance, PC-3 D3A mutant, single concentration; recombinant procaspase-3 D3A, Ac-DEVD-pNA absorbance 405 nm; activation, % at 8.5 µM; 330,000 compounds, 0.11% hits; AID 463141, 2010;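 active means activation above the mean of all tested compounds plus 3 SD, cut at about 21% in these data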;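 further: 0% = DMSO alone and 100% = DMSO wells spiked with extra 5 µM PC-3 D3A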
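Assay system – Procaspase-3 D3A mutant · Benchmarks – DMSO low control, extra-enzyme high control · Technique – 405 nm absorbance of p-nitroaniline, reads at 0 and 120 min · Doses – 8.5 µM nominal · Measure – % activation between DMSO and enzyme-spiked controls · Also added – Ac-DEVD-pNA chromogenic peptide substrate · Schedule – 1 h compound preincubation, 2 h substrate hydrolysis at 25 °C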
PME-1 inh: PME-1 inhibitors via competitive probe labeling, primary screen, biochemical, fluorescence polarization, FP-Rh probe, HTS | Protein phosphatase methylesterase 1 (Homo sapiens), Q9Y570 | recombinant PME-1 | inhibition, % at 5.9 µM | 320,000 compounds, 0.53% hits | AID 2130, 2009;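 active means inhibition above the campaign mean of all compounds plus 3 SD, cut at about 26% in these data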;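 further: competitive labeling of PME-1 active site by serine hydrolase directed probe; 0% = PME-1 with DMSO and 100% = wells lacking PME-1 enzyme; inhibitors block probe labeling so polarization falls and inhibition rises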
LYPLA1 inh: LYPLA1 inhibitors, primary screen, counter-screen for PME1 inhibitor project, biochemical, fluorescence polarization, FP-Rh probe ABPP. Acyl-protein thioesterase 1 (Homo sapiens), O75608. recombinant LYPLA1. inhibition, % at 5.9 µM. 320,000 compounds, 0.16% hits. AID 2174, 2009;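 active means inhibition above the mean of all tested compounds plus 3 SD, set per campaign, cut at about 14% in these data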;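 further: inhibitors block serine hydrolase probe labeling of LYPLA1 so polarization falls; 0% = enzyme with DMSO and 100% = wells lacking LYPLA1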
Target sequence (O75608 whole entry, looked up): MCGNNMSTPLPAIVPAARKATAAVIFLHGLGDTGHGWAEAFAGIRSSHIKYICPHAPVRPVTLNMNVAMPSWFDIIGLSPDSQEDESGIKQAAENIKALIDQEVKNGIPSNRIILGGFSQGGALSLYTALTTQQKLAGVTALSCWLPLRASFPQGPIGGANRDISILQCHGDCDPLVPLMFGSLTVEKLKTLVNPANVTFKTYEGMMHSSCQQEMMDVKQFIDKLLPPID
Fam108B counter: mouse Fam108B serine hydrolase inhibitors, primary screen, counter-screen for RBBP9 inhibitor project, biochemical, fluorescence polarization. 300,000 compounds, 0.33% hits. recombinant Fam108B, FP-Rh probe fluorescence polarization. inhibition, % at 9.51 µM;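 active means inhibition above the screen mean inhibition plus 3 SD, computed separately per campaign, cut at about 18% in these data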;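 further: inhibitors lower polarization as less probe binds the enzyme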
Fam108b confirm: mouse Fam108b serine hydrolase inhibitors, confirmation, counter-screen for RBBP9 inhibitor project, biochemical, fluorescence polarization, triplicate | shares compounds with Fam108B counter | recombinant Fam108b, FP-Rh probe fluorescence polarization | inhibition, % at 9.51 µM | 930 compounds, 44% hits | AID 1978, 2009;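 active means inhibition above a limit from the primary screen, the mean over all compounds plus 3 SD, cut at about 19% in these data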;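 further: 0% = median of active Fam108b wells and 100% = catalytically dead S170A mutant; inhibitors free the probe so polarization falls as inhibition rises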
Fam108b inh: inhibition of mouse Fam108b by HTS hits, late-stage follow-up, biochemical, gel-based ABPP, soluble recombinant form. inhibition, % at 20 µM. shares compounds with Fam108B counter. AID 588649, 2011. fluorophosphonate probe. 260 compounds, 44% hits; in the data active means inhibition above about 40%
LYPLA1 confirm: LYPLA1 inhibitors, retest, confirmation, counter-screen for PME1 inhibitor project, biochemical, fluorescence polarization, FP-Rh probe ABPP; recombinant LYPLA1; 480 compounds, 69% hits; shares compounds with LYPLA1 inh; AID 2233, 2010; inhibition, % at 5.9 µM;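 active means mean inhibition across replicates above the hit cutoff set in the primary screen, cut at about 15% in these data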;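 further: loss of FP-Rh probe labeling of LYPLA1 seen as lower polarization; 0% = LYPLA1 with DMSO and 100% = wells lacking LYPLA1 enzyme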
LYPLA2 conf: LYPLA2 inhibitors, retest, confirmation, counter-screen for PME1 inhibitor project, biochemical, fluorescence polarization, FP-Rh probe ABPP; recombinant LYPLA2; inhibition, % at 5.9 µM; AID 2232, 2010; shares compounds with LYPLA2 inh; 1,100 compounds, 72% hits;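 active means mean inhibition across replicates above the hit cutoff set in the primary screen, cut at about 26% in these data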;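 further: blocked labeling of the enzyme by serine hydrolase FP-Rh probe lowers polarization; 0% = enzyme with DMSO and 100% = wells lacking LYPLA2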
Numbers without * were called inactive; . = not tested or not shown.

SMILES	proCasp7 act	LYPLA2 inh	procasp3 activ	PME-1 inh	LYPLA1 inh	Fam108B counter	Fam108b confirm	Fam108b inh	LYPLA1 confirm	LYPLA2 conf
Cc1cc(OCC(=O)OCC(=O)Nc2cc(S(=O)(=O)N3CCOCC3)ccc2Cl)ccc1Cl	3.0	.	7.3	.	.	.	.	.	.	.
N=C1CCC(=N)c2c1c(O)c1ccccc1c2O	-9.7	42.2*	-81.8	63.8*	30.7*	39.2*	10.6	.	10.3	24.8
CCCOc1ccc(/C(CC)=N/NC(=O)C2(C)CC2(Br)Br)cc1 (stereo not given)	-4.4	27.9*	-5.4	25.1	17.2*	41.4*	2.6	.	3.5	.
Cc1nc(Nc2ccc(C(=O)O)cc2)nc(Nc2ccc(C(=O)O)cc2)c1[N+](=O)[O-]	4.2	0.4	-4.1	-4.8	-0.8	2.7	.	.	.	.
N#CCCN(CCC#N)C(=O)C1c2ccccc2Oc2ccccc21	0.6	76.0*	-2.8	84.0*	76.4*	66.9*	2.7	.	2.9	3.0
Cn1c(O)c(/C=N/NC(=O)c2cc3ccccc3cc2O)c2ccccc21	-14.7	2.6	-5.6	69.8*	15.4*	36.4*	31.0*	.	15.7*	.
CCCCCCCCOc1ccc(C2OC34CCCCC3C(C#N)(C#N)C2(C#N)C(=N)O4)cc1 (stereo not given)	-8.0	25.9*	-7.4	19.7	16.9*	19.2*	-5.3	.	14.2*	8.4
CC1=NOC(=O)/C1=C\c1ccc(-c2cc(Cl)ccc2Cl)o1	3.4	0.0	-8.3	-4.6	-5.2	5.7	.	.	.	.
O=C1C(Cl)=C(N2CCC(C(=O)O)CC2)C(=O)c2ccccc21	-1.2	40.0*	2.5	16.5	2.0	29.2*	51.8*	60.0*	.	37.3*
NC(=O)C1CCN(C2=C(Cl)C(=O)c3ccccc3C2=O)CC1	-5.4	42.2*	-10.8	22.5	7.4	50.5*	58.9*	0.0	.	36.0*
O=C(O)C(Cc1c[nH]c2ccccc12)NS(=O)(=O)c1ccc(Cl)c(C(F)(F)F)c1 (stereo not given)	-0.5	0.6	-2.1	4.6	2.8	1.7	.	.	.	.
O=C(Nc1cc(Sc2ccccn2)cc([N+](=O)[O-])c1)c1ccc([N+](=O)[O-])cc1	12.3	56.5*	0.4	4.3	-13.2	19.1*	5.5	.	.	13.4
COc1cc2c(cc1OC)[C@@H](NC(=O)CCc1ccccc1)[C@H](O)C2	-3.4	.	-0.8	.	.	.	.	.	.	.
O=C1C(SCCO)=C(SCCO)C(=O)c2ccccc21	-23.8	30.9*	-22.8	31.1*	3.2	51.3*	65.5*	90.0*	.	54.9*
Cc1nc2ccccc2c(=O)n1N=C/C=C/c1ccccc1	.	.	.	.	.	.	.	0.0	.	.
CCC(CNc1cc(OC)cc2cccnc12)NC1CCCCC1 (stereo not given)	-3.0	29.7*	-3.0	37.6*	22.5*	29.6*	3.3	.	12.9	43.4*
O=S(=O)(c1cccs1)N1CN(Cc2ccco2)c2nc3ccccc3nc21	-5.5	37.8*	-1.9	33.7*	30.4*	27.8*	9.2	.	2.3	8.4
O=C(O/N=C\c1ccc(N2CCOCC2)c([N+](=O)[O-])c1)c1ccc(F)cc1	9.0	10.9	0.0	1.5	4.5	1.4	.	.	.	.
O=C1C=C(N2CCOCC2)c2ccccc2C1=O	2.9	67.7*	4.6	28.3*	43.1*	57.7*	65.6*	20.0	50.4*	79.4*
Cc1cc(N)ccc1-n1c(C)ccc1C	-10.5	84.7*	-0.2	90.2*	55.6*	42.5*	3.7	.	3.7	4.3
COc1ccc(CCNC(=O)COc2nncc3ccccc23)cc1	6.8	-0.7	5.2	-0.3	-1.2	-2.4	.	.	.	.
CCCCn1c(NC(=O)c2ccccc2Cl)c(C#N)c2nc3ccccc3nc21	-19.4	58.2*	-10.6	26.8*	45.3*	38.1*	53.7*	10.0	62.4*	0.4
COC(=O)c1c(Cl)c2n3ccccc3c(C)c(-c3ccccc3)c-2c1C(=O)OC	-8.8	19.6	-13.5	15.8	15.7*	19.2*	9.9	.	4.2	.
Nc1ccc(N2CCCCC2)c2nonc12	-11.2	89.6*	-4.0	33.9*	78.7*	66.6*	-3.7	.	3.9	-0.2
C[C@@H](NC(=O)[C@@H]1Cc2ccccc2CN1C(=O)OC(C)(C)C)C(=O)NCC1CCCO1 (stereo not given in full)	-5.4	-6.9	0.1	-1.9	-3.0	-1.5	.	.	.	.
SMILES	proCasp7 act	LYPLA2 inh	procasp3 activ	PME-1 inh	LYPLA1 inh	Fam108B counter	Fam108b confirm	Fam108b inh	LYPLA1 confirm	LYPLA2 conf
Cc1c(CC(=O)N2CCN(C(=O)C3COc4ccccc4O3)CC2)c(=O)oc2cc(O)cc(O)c12 (stereo not given)	16.9	4.1	15.7	-1.6	-2.9	-0.2	.	.	.	.
O=C(NNC(=O)c1ccc(O)cc1O)c1ccc(-c2ccccc2)cc1	-0.5	0.6	-12.6	-2.1	-0.8	3.4	.	.	.	.
CC(=O)c1cccc(NS(=O)(=O)c2ccc(N/C=C/C(=O)c3ccc(F)cc3)cc2)c1	2.2	-12.1	-0.2	7.9	-13.8	6.4	.	.	.	.
O=C(N=C1SC2CS(=O)(=O)CC2N1Cc1ccc(Cl)cc1)C1CC1 (stereo not given)	11.9	3.2	5.8	-5.2	-1.0	0.5	.	.	.	.
CCn1c(CSc2nnc(-c3ccncc3)n2C)nc2cc(C(=O)O)ccc21	1.7	40.8*	7.7	39.7*	37.2*	28.7*	37.4*	15.0	40.6*	36.2*
COc1ccc2c(C)c(CC(=O)N3CCN(C(=O)C4COc5ccccc5O4)CC3)c(=O)oc2c1 (stereo not given)	-0.1	6.7	2.3	3.7	-1.1	0.1	.	.	.	.
Nc1c(N2CCOCC2)cc(Cl)c2nonc12	3.4	3.6	6.2	-0.7	-1.0	0.4	.	.	.	.
